What was measured:
[1] = Lipophilicity by shake flask, n-octanol/water partition; format: physicochemical; settings: room temperature
Summary of the method: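 Shake-flask method. Each compound was added separately to n-octanol and to double-distilled water and shaken 24 h at room temperature to saturate each phase. Undissolved solid was removed by centrifugation or filtration, and the saturated solution was evaporated to dryness. Residue weight gave solubility, from which logS and logP were computed.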

DNA (PDB ID: 1BNA) = settings: reported docking; cited from earlier work

SMILES | experimental logP [1] | experimental logP ([1]; listed as Gly) | docking energy with DNA (DNA (PDB ID: 1BNA))
NCC(=O)O [gly, Glycine] | −2.7 | –2.76 | 
O=C(O)CNC1CCCCC1 [CHgly, cyclohexyl glycine] |  |  | -5.71 kcal/mol
